Measurements: PMC3589814 (Journal of molecular biology, 2012)

Assays:
Assay in all cases: isothermal titration calorimetry
Type in all cases: binding
[1] = biological target: ScRR1 (Saccharomyces cerevisiae, UniProt P21524, R293A)
Method in brief: (§1)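 Yeast RR1 (wild type or loop 2 mutant) in the ITC cell at 25 °C, in 50 mM Hepes pH 7.0 with 5 mM MgCl₂, 5 mM DTT and 5% glycerol (20 µM protein for wild type). Titrant was 0.5 mM dGTP. For ADP binding the protein was pre-saturated with dGTP (500 µM); for CDP binding it was pre-saturated with AMPPNP. Blank-corrected heats were fitted to a one-site model, and Kd was taken from the association constant.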

[2] = biological target: T1, ScRR1 (Saccharomyces cerevisiae, UniProt P21524)
T1 sequence (P21524 1-888): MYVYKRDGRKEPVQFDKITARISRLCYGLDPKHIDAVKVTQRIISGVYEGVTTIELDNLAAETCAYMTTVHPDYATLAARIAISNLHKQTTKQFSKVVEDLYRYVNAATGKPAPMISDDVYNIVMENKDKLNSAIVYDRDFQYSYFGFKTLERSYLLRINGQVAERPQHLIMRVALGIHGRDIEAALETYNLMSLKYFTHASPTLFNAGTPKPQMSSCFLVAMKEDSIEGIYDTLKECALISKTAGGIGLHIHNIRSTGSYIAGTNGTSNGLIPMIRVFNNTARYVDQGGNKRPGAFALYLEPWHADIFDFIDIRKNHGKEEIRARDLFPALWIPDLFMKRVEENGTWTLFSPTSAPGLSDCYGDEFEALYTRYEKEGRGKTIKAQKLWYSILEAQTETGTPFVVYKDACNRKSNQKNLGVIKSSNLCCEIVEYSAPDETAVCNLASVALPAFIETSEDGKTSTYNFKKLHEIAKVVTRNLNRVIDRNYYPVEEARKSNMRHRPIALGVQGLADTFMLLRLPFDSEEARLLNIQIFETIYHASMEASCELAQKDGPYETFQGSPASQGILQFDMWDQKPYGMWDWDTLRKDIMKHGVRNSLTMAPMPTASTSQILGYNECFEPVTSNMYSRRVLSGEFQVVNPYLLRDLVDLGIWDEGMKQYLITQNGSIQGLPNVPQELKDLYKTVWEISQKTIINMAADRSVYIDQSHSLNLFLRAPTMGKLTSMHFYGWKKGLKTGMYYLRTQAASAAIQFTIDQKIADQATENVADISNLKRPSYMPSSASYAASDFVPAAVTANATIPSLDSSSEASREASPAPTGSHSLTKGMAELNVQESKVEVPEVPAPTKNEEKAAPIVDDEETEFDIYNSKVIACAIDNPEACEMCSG
Method in brief: as §1

[3] = biological target: ScRR1 (Saccharomyces cerevisiae, UniProt P21524, Q288A)
Sequence of ScRR1 (Saccharomyces cerevisiae, UniProt P21524, Q288A) (P21524 whole entry Q288A): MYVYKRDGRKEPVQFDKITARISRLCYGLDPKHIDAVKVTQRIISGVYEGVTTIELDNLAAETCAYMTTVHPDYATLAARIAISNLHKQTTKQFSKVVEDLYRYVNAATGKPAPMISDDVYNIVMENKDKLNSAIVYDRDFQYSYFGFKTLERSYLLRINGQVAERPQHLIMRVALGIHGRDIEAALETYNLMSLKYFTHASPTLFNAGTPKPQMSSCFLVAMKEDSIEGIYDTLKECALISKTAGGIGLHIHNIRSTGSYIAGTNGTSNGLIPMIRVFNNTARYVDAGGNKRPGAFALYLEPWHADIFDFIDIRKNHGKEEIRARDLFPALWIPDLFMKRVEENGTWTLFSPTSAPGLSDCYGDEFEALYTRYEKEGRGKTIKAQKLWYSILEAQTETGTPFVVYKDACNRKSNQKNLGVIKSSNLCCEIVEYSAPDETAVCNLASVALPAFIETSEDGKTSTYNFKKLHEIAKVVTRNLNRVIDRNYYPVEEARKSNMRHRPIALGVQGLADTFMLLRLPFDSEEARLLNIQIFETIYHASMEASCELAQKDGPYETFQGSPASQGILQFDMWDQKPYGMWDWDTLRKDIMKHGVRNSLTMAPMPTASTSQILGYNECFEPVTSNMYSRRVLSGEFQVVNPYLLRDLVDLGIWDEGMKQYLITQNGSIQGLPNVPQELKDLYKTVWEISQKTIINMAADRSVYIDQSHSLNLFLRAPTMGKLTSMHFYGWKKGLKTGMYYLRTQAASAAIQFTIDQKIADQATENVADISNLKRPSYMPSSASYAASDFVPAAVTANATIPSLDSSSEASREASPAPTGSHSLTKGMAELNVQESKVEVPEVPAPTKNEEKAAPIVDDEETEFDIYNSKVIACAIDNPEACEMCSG
Method in brief: as §1

Sequence of ScRR1 (Saccharomyces cerevisiae, UniProt P21524, R293A) (P21524 whole entry R293A): as the sequence (P21524 whole entry Q288A) above, with A288Q, R293A counted along it

- Kd [1]: 570 nM
- Kd [2]: 270 nM
- Kd [3]: 520 nM
Structure (SMILES): Nc1nc2c(ncn2[C@H]2C[C@H](O)[C@@H](COP(=O)(O)OP(=O)(O)OP(=O)(O)O)O2)c(=O)[nH]1 [dGTP]
